Fibroblast inh = antiproliferative effect on LL 47 fibroblasts – human, LL 47 cells, CellTiter-Glo luminescence, primary screen. LL 47 human lung fibroblast viability, ATP luminescence; hits give low values. viability, % at 10 µM. 1.1% of 85,000 active;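 active means viability at or below 50% in the single dose screen; inactive means viability above 50%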;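 further: compound exposure lasted 72 h before the ATP readout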
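Test system: LL 47 human lung fibroblasts; Quantity: 1,150 cells/well; Buffer or medium: IMEM plus 15% FBS; Dosing: tenfold compound dosing solution, DMSO at 0.1%; Timing: overnight cell rest, 72 h compound treatment at 37 °C; Detection: ATP-based CellTiter-Glo luminescent readout; Read-out basis: viability percentage against median untreated-cell control; Controls: cell-only wells, no compound.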
H69AR growth 86K = proliferation blockers of H69AR lung cancer cells, primary screen, cell-based, human, 86K library; H69AR lung tumor viability, ATP luminescence, 72 h; hits give low values; viability, % at 10 µM; 6% of 85,000 active;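 active means viability at or below 40%; inactive means viability above 40%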;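 further: multidrug resistant small cell line overexpressing MRP-1 efflux transporter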
HUVEC prolif 384 = inhibitors of HUVEC proliferation, primary screen, cell-based, 384-well; CellTiter-Glo luminescence, 72 h; hits give low values; viability, % at 10 µM (by protocol); 1.1% of 86,000 active;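 active means viability at or below 30%; inactive means viability above 30%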
HCT116 PTEN-null = growth suppression of PTEN-null HCT116, primary screen, cell-based, CellTiter-Glo. HCT116 PTEN-null viability, 60 h; hits give low values. AID 827, 2007. 1.2% of 140,000 active. viability, % at 10 µM;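 active means viability at or below a set limit, 4 SD under the median of all tested compounds, cut at about 3.7% in these data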;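 further: PTEN knockout HCT116 line with beta catenin targeted HCT116 as companion control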
HCT116 bCat-KO = primary screen for growth suppressors in beta-catenin knockout HCT116 cells (colon tumor, human). 1.5% of 140,000 active. viability, % at 10 µM. AID 818, 2007. HCT116 beta-catenin knockout viability, CellTiter-Glo, 60 h; hits give low values;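 active means viability at or under a set limit, the compound median less 4 SD, cut at about 6% in these data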
A number is an active result; – = inactive; · = no result given. This excerpt belongs to a sample that is enriched for hits.

SMILES | Fibroblast inh | H69AR growth 86K | HUVEC prolif 384 | HCT116 PTEN-null | HCT116 bCat-KO
CCN(CC)S(=O)(=O)c1ccc(-c2nnc(SCc3nnc(-c4ccc(C)cc4)o3)o2)cc1 | – | 3.3 | – | – | –
COc1cc2nc(SCc3ccc(Cl)cc3Cl)n(Cc3cccs3)c(=N)c2cc1OC | · | · | · | – | –
Cc1ccc(S(=O)(=O)C(C#N)c2nc3ccccc3nc2N2CC(C)OC(C)C2)cc1C (stereo not drawn) | – | 34 | – | – | –
Cc1noc(C)c1COc1ccc(C(=O)OCC(=O)Nc2cccc(S(=O)(=O)N3CCOCC3)c2)cc1 | · | · | · | – | –
Cc1ccccc1OCCNc1cc(N2CCN(CCO)CC2)ccc1[N+](=O)[O-] | · | · | · | – | –
Cc1cc(C)cc(Cn2ncc(Cl)c(Cl)c2=O)c1 | · | · | · | 1.6 | 1.9
Cc1cc(C(C#N)c2cccc(Cl)c2)n2ncnc2n1 (stereo not drawn) | – | – | – | – | –
Cc1ccc(F)cc1NC(=O)C1CCCN(c2ncccn2)C1 (stereo not drawn) | – | – | – | – | –
CC1Cc2ccccc2N1C(=O)CSc1nc2c(c(=O)n(C)c(=O)n2C)n1Cc1ccc(F)cc1 (stereo not drawn) | 30 | 11 | – | · | ·
O=[N+]([O-])c1ccc2nc(-c3ccc(Cl)cc3)[nH]c2c1 | · | · | · | 2.7 | –
NS(=O)(=O)c1ccc(CNC(=O)/C=C/c2c(Cl)cccc2Cl)cc1 | · | · | · | – | –
Cc1ccc(-c2noc(CCC(=O)NC3CCCc4ccccc43)n2)cc1 (stereo not drawn) | – | 20 | – | – | –
COc1ccc(-c2[nH]c(-c3ccc(F)cc3)nc2SCC(=O)NCc2ccco2)cc1OC | – | 39 | – | – | –
COc1ccc(C(=O)c2no[n+]([O-])c2C(=O)c2ccc(OC)cc2)cc1 | · | · | · | – | –
Cc1nn(-c2ccccc2)c2c1C(c1ccc([N+](=O)[O-])cc1)N1C(=N2)C(=O)Nc2ccccc21 (stereo not drawn) | · | · | · | – | –
O=[N+]([O-])c1ccc(O)c2ncccc12 | · | · | · | – | 4.1
CN(C1CCCCC1)S(=O)(=O)c1ccc2c(c1)c(=O)c(C(=O)N1CCc3ccccc3C1)cn2C | – | 5.9 | – | – | –
CCCCNC(=O)c1ccc2c(SCC(=O)O)c3c(nc2c1)CCCC3 | · | · | · | – | –
S=c1[nH]nc(-c2ccc3c(c2)OCO3)n1-c1ccccc1 | · | · | · | – | –
CC(O)CNC(=O)C1CCN(Cc2ccc(OCc3ccccc3)cc2)CC1 (stereo not drawn) | – | – | – | – | –
COc1ccccc1NC(=O)CSc1nnc(CC(=O)Nc2ccccc2)n1C | – | – | – | – | –
CCOC(=O)c1[nH]c2ccc(OC)cc2c1NC(=O)C(C)N1CCC2(CC1)OCCO2 (stereo not drawn) | – | – | – | – | –
CC1CCN(c2ccc(NC(=S)NC(=O)c3ccc(-c4cccc([N+](=O)[O-])c4)o3)cc2)CC1 | – | 25 | – | – | –
O=C1c2ccccc2C(=O)C1c1nccc2ccccc12 | · | · | · | – | 5.0
CCCCCOc1ccc(C(=O)C(c2ccccc2)N2CCOCC2)cc1 (stereo not drawn) | – | – | – | – | –
SMILES | Fibroblast inh | H69AR growth 86K | HUVEC prolif 384 | HCT116 PTEN-null | HCT116 bCat-KO
COCCn1c(SCC(=O)Nc2ccc(C)cc2C)nc2c(oc3ccccc32)c1=O | · | · | · | – | –
CCOC(=O)c1ccc(Nc2cc(C)nc(C)c2C(=O)OCC)cc1 | – | – | – | – | –
CCCCCCCCCn1c2c(c(=N)c3c1CCC3)CCC2 | 28 | 8.6 | 3.9 | 1.6 | 1.9
CC(=O)c1ccc(NC(=O)C2CC(c3ccc(F)cc3)=NO2)cc1 (stereo not drawn) | – | – | – | – | –
CCOc1cc2[nH]c(=O)n(CCC(=O)N3CCN(c4ccccc4OC)CC3)c(=O)c2cc1OCC | – | – | – | – | –
CCOC(=O)c1c(C)[nH]c(C(=O)CN2C(=O)NC(C)(c3ccc(C)cc3)C2=O)c1C (stereo not drawn) | – | 39.1 | – | – | –
Cc1cccc(N(C(=O)c2nsc(Cl)c2Cl)C(C(=O)NC2CCCC2)c2ccc(O)cc2)c1C (stereo not drawn) | · | · | · | – | –
Cn1c(N/N=C/c2c[nH]c3ccccc23)nc2ccccc21 | · | · | · | 0.9 | 1.5
COCCNC(=O)CSc1nc2cc(OC)c(OC)cc2c(=O)n1Cc1ccco1 | – | – | – | – | –
Cc1ccc(C)c(NC(=O)C(Sc2ncnc3ccccc23)c2ccccc2)c1 (stereo not drawn) | · | · | · | 1.2 | –
Nc1cc(-c2ccc(Cl)cc2)nn1S(=O)(=O)c1ccc(Cl)cc1 | – | – | – | – | –
O=C(NCc1cccs1)C1CCCN1C(=O)Nc1ccccc1 (stereo not drawn) | – | – | – | – | –
Oc1ccc(CNc2ccccc2)c2cccnc12 | – | 36 | – | – | –
CC(C)=CCC/C(C)=C/CCC(C)NCCN1CCNCC1 (stereo not drawn) | 14 | – | – | 1.8 | 1.8
O=C(Cc1cccs1)N1CCCC(c2nc3c(nnn3Cc3ccccc3Cl)c(=O)[nH]2)C1 (stereo not drawn) | – | – | – | – | –
O=C(CCNc1ccc(F)cc1)c1ccco1 | – | 1.1 | – | – | –
Cc1ccc2[nH]c(=O)c(CN(Cc3ccco3)C(=O)c3cccs3)cc2c1 | – | – | – | – | –
CCOC(=O)c1c(C)[nH]c(C(=O)OCC(=O)Nc2ccc(OCC)cc2)c1C | · | · | · | – | –
NS(=O)(=O)c1ccc(NC(=S)Nc2cc(Cl)c(Cl)cc2Cl)cc1 | · | · | · | – | –
COc1ccc(Nc2oc(-c3ccc(Cl)cc3)nc2C#N)cc1 | 39 | 25 | – | – | –
CCNC(=O)Cn1c(=O)c2c(ncn2Cc2ccccc2)n(Cc2ccccc2)c1=O | – | – | – | – | –
O=C(Nc1ccc(Cl)c(Cl)c1)Nc1ccc(Br)cc1F | · | · | · | – | 4.9
COc1cccc2sc(NC(=O)c3ccc(Br)s3)nc12 | · | · | · | – | –
COc1ccc(C)cc1NC(=O)C(OC(=O)c1ccc([N+](=O)[O-])o1)c1ccccc1 (stereo not drawn) | · | · | · | – | –
CCOC(=O)c1ccccc1OCc1cc(/C=N/n2cnnc2)ccc1OC | – | 35.4 | – | – | –
SMILES | Fibroblast inh | H69AR growth 86K | HUVEC prolif 384 | HCT116 PTEN-null | HCT116 bCat-KO
CCn1c(=O)c2c3c(sc2n2c(SCc4ccc(F)cc4)nnc12)CCCC3 | – | 16 | – | · | ·
CCOc1ccc2nc(SCC(=O)Nc3ccc4c(c3)OCCO4)[nH]c2c1 | – | – | – | – | –
COc1cc(C(c2nnnn2C(C)(C)C)N2CCN(c3nc4ccccc4s3)CC2)ccc1O (stereo not drawn) | – | 9.0 | – | – | –
ON=C1CCN(c2ncc(C(F)(F)F)cc2Cl)CC1 | · | · | · | – | –
Clc1ccc(C(c2ccccc2)N2CCNCC2)cc1 (stereo not drawn) | – | 37 | – | – | –
O=C1CCCN1c1ccc(S(=O)(=O)NCc2ccco2)cc1 | – | – | – | – | –
COC(=O)COc1ccc(S(=O)(=O)Nc2ccc3c(c2)OCO3)cc1Cl | 44 | – | 2.3 | – | –
CC1(C)N=C(SCC(=O)Nc2ccc(Cl)cc2)C(c2ccccc2)=N1 | – | – | – | – | –
Cc1ccc(Cl)cc1NC1=C/C(=N\S(=O)(=O)c2cccs2)c2ccccc2C1=O | · | · | · | 1.1 | 1.6
COc1ccc(NC(=O)CSc2nnc(-c3ccoc3C)n2CCc2ccccc2)cc1 | – | – | – | – | –

Screening data deposited in PubChem BioAssay by SRMLSC.
